Results: ChEMBL document CHEMBL5661970 (Cancer Res, 2006)
The source made the active and inactive calls. The calls are words filed in the database; no cut-off is given here.

How the values were obtained:
[1] = Half life in F344/N JcL-rnu athymic rat at 0.04 mg/kg, po measured upto 72 hrs by HPLC-MS/MS analysis; format: ADME, organism-based; settings: in vivo
Method in brief: (§1)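 Female F344/N JcL-rnu rats, four per group, single p.o. dose suspended in 0.5% methyl cellulose. Tail-vein blood sampled at set times to 72 h. Serum spiked with internal standard, deproteinated with acetonitrile, analysed by HPLC-MS/MS. Parameters derived by noncompartmental analysis.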

[2] = biological target: Insulin-like growth factor 1 receptor (Homo sapiens, UniProt P08069); experiment: Inhibition of IGF-1R (unknown origin) in presence of ATP
Method in brief: (§2)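 Cell-free kinase assay using recombinant tyrosine kinases with 1 μmol/L ATP, run in quadruplicate. IC50 values determined.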

[3] = Apparent oral volume of distribution in F344/N JcL-rnu athymic rat at 5 mg/kg, po measured upto 72 hrs by HPLC-MS/MS analysis; format: ADME, organism-based; settings: in vivo; method in brief: as §1
[4] = Apparent oral clearance in F344/N JcL-rnu athymic rat at 0.2 mg/kg, po measured upto 72 hrs by HPLC-MS/MS analysis; format: ADME, organism-based; settings: in vivo; method in brief: as §1
[5] = biological target: Tyrosine-protein kinase JAK2 (Homo sapiens, UniProt O60674); experiment: Inhibition of Jak2 (unknown origin) in presence of ATP
Calu-6 [6] = experiment: Antitumor activity against human Calu-6 cells xenografted in gamma-irradiation induced RH-rnu/rnu athymic rat assessed as tumor growth inhibition at 0.2 mg/kg, po administered once daily for 2 weeks and measured on day 14 relative to control; format: functional; settings: Calu-6, light or radiation study, 336 h, read-out: TGI
Method in brief: (§3)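 Rats were γ-irradiated with 7 Gy whole body, and 24 h later received s.c. tumor cells. Fragments (20-30 mg) from ~1,500 mm3 tumors were then implanted s.c. into irradiated athymic rats. Oral dosing at 0.2 or 1 mg/kg or vehicle ran once daily for 2 weeks from day 0. Tumors were measured with calipers twice weekly (length×width²×0.5). TGI% was taken versus vehicle on day 14 (BxPC-3: day 13), with an unpaired t test on RTV.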

[7] = Tmax in F344/N JcL-rnu athymic rat at 1 mg/kg, po measured upto 72 hrs by HPLC-MS/MS analysis; format: ADME, organism-based; settings: in vivo; method in brief: as §1
LoVo = experiment: Antitumor activity against human LoVo cells xenografted in gamma-irradiation induced RH-rnu/rnu athymic rat assessed as tumor growth inhibition at 1.0 mg/kg, po administered once daily for 2 weeks and measured on day 14 relative to control; format: functional; settings: light or radiation study, 336 h, read-out: TGI; method in brief: as §3
[8] = biological target: Epidermal growth factor receptor (Homo sapiens, UniProt P00533); experiment: Inhibition of EGFR phosphorylation in serum starved human A-431 cells incubated for 1 hr by immunoblotting analysis; format: cell-based
Method in brief: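 Cells starved overnight in basic medium with 0.5% FBS, incubated 1 h with compound or 0.1% DMSO, then stimulated 5 min at 37°C with human recombinant cognate ligand. Receptor immunoprecipitated from lysate and immunoblotted for phosphotyrosine; IC50 by nonlinear regression of percent inhibition, n = 4.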

[9] = Antitumor activity against human CGL-9 cells xenografted in gamma-irradiation induced RH-rnu/rnu athymic rat assessed as tumor growth inhibition at 1.0 mg/kg, po administered once daily for 2 weeks and measured on day 14 relative to control; format: functional; settings: CGL-9, light or radiation study, 336 h, read-out: TGI
Method in brief: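 Human tumor cells inoculated s.c. in right flank of athymic rats 24 h after whole-body γ-irradiation (7 Gy, Co60); established ~1,500 mm3 tumors excised and 20-30 mg fragments implanted s.c. in irradiated rats. Oral dosing in 0.5% methyl cellulose vehicle from randomization (day 0). Tumor volume measured twice weekly by calipers, (length × width²) × 0.5; TGI% versus vehicle on day 14.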

A549 [10] = experiment: Antitumor activity against human A549 cells xenografted in F344/N Jcl-rnu athymic rat assessed as tumor regression at 1.0 mg/kg, po relative to control
[11] = Minimum concentration at steady state in F344/N JcL-rnu athymic rat at 0.2 mg/kg/day, po measured upto 72 hrs by HPLC-MS/MS analysis; format: ADME, organism-based; settings: in vivo
Method in brief: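 Steady-state serum levels for repeated oral 0.2 mg/kg daily dosing were simulated from single-dose serum data (female F344/N JcL-rnu rats, four per group, tail-vein sampling to 72 h, HPLC-MS/MS, noncompartmental analysis), not measured directly.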

A549 [12] = experiment: Antitumor activity against human A549 cells xenografted in F344/N Jcl-rnu athymic rat assessed as increase in percentage of necrotic areas in tumor by H and E staining based assay
Ephrin type-B receptor 2 = Ephrin type-B receptor 2 (Homo sapiens, UniProt P29323); experiment: Inhibition of EphB2 (unknown origin) in presence of ATP; method in brief: as §2
Calu-6 [13] = experiment: Antitumor activity against human Calu-6 cells xenografted in RH-rnu/rnu athymic rat assessed as decreased microvessel density at 1 mg/kg, po administered for 14 days by immunofluorescence staining analysis relative to control; format: functional; parameters: scale not given: the % may be the effect or the level left; settings: time 14 day
A549 [14] = experiment: Antitumor activity against human A549 cells xenografted in F344/N Jcl-rnu athymic rat assessed as reduction in number of CD31-positive cells in viable regions of tumor at 0.04 mg/kg, po administered once daily for 7 days by immunofluorescence staining analysis relative to control; settings: time 7 day
[15] = biological target: Fibroblast growth factor receptor 4 (Homo sapiens, UniProt P22455); experiment: Inhibition of FGFR-4 (unknown origin) in presence of ATP
SK-HEP1 = experiment: Antitumor activity against human SK-HEP1 cells xenografted in gamma-irradiation induced RH-rnu/rnu athymic rat assessed as tumor growth inhibition at 0.2 mg/kg, po administered once daily for 2 weeks and measured on day 14 relative to control; format: functional; settings: SK-HEP1, light or radiation study, 336 h, read-out: TGI
LS174T = experiment: Antitumor activity against human LS174T cells xenografted in gamma-irradiation induced RH-rnu/rnu athymic rat assessed as tumor growth inhibition at 1.0 mg/kg, po administered once daily for 2 weeks and measured on day 14 relative to control; format: functional; settings: light or radiation study, 336 h, read-out: TGI; method in brief: as §3
BXPC-3 = experiment: Antitumor activity against human BXPC-3 cells xenografted in gamma-irradiation induced RH-rnu/rnu athymic rat assessed as tumor growth inhibition at 0.2 mg/kg, po administered once daily for 2 weeks and measured on day 13 relative to control; format: functional; settings: BXPC-3, light or radiation study, 336 h, read-out: TGI; method in brief: as §3
[16] = Tmax in F344/N JcL-rnu athymic rat at 0.04 mg/kg, po measured upto 72 hrs by HPLC-MS/MS analysis; format: ADME, organism-based; settings: in vivo; method in brief: as §1
Calu-6 [17] = experiment: Antitumor activity against human Calu-6 cells xenografted in RH-rnu/rnu athymic rat assessed as increased ratio of enlarged vessels with >100 uM diameter in tumor at 1 mg/kg, po administered for 14 days by H33342 dye based fluorescence microscopic analysis relative to control; format: functional; settings: time 14 day
Method in brief: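 Calu-6 tumor-bearing athymic rats, three per group, received oral drug at 0.2 or 1 mg/kg or vehicle on days 0-13. They were killed 1 min after i.v. H33342 at 20 mg/kg on day 13. 10 µm cryosections were cut from five tumor levels at least 200 µm apart and examined under UV epifluorescence. The major axis of fluorescent halos around vessels was measured by image analysis, with a Mann-Whitney test.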

Chain of Fibroblast growth factor receptor 4 (P22455 whole entry): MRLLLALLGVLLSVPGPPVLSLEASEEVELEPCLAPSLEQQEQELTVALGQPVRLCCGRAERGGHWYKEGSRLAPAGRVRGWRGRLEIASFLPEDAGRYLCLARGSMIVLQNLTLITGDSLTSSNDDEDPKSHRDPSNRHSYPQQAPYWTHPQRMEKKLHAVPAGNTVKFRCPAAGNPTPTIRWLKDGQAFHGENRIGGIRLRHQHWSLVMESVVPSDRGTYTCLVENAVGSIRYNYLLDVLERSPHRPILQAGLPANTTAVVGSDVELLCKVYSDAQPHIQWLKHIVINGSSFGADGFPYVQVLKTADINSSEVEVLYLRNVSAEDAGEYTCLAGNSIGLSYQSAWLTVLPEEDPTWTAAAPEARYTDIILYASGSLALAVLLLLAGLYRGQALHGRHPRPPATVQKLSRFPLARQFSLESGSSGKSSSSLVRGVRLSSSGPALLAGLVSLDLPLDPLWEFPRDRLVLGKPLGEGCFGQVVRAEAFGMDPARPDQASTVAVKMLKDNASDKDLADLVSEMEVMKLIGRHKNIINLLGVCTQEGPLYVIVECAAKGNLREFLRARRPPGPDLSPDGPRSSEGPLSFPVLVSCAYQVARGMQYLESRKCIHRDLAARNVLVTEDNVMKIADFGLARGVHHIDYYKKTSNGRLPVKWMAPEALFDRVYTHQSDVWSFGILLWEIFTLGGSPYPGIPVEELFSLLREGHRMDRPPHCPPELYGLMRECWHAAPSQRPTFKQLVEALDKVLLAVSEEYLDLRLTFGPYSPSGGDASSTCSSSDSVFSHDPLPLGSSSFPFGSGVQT
Chain of Epidermal growth factor receptor (P00533 whole entry): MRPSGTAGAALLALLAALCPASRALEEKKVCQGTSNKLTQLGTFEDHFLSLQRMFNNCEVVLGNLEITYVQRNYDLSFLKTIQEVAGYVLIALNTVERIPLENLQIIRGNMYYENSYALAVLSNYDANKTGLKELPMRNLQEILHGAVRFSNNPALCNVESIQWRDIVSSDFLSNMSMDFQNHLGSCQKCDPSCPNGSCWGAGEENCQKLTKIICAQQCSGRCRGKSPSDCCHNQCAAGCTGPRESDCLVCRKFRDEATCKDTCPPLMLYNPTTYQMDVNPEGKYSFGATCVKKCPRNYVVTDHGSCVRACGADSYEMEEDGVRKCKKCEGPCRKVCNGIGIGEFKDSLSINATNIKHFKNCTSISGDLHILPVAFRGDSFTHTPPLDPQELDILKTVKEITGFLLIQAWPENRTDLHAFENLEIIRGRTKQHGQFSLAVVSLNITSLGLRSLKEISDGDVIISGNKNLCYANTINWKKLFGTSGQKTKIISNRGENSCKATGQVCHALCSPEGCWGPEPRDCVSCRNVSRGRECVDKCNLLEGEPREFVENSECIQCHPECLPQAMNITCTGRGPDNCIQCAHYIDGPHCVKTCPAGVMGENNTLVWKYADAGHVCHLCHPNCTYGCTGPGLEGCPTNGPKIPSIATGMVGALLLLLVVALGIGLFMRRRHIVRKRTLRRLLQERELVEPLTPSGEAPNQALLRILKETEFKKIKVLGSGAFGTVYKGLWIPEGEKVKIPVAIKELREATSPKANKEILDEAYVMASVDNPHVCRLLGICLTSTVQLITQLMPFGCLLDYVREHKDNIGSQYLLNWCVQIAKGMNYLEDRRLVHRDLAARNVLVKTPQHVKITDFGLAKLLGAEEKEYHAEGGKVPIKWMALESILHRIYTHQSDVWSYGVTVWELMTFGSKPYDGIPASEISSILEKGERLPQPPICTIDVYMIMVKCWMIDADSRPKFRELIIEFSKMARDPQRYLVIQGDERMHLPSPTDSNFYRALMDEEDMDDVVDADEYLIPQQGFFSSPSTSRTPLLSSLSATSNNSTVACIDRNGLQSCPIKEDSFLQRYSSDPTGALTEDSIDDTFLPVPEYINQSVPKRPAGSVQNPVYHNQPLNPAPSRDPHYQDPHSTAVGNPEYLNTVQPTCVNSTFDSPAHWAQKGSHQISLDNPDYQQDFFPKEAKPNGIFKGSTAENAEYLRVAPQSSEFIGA
Chain of Tyrosine-protein kinase JAK2 (O60674 whole entry): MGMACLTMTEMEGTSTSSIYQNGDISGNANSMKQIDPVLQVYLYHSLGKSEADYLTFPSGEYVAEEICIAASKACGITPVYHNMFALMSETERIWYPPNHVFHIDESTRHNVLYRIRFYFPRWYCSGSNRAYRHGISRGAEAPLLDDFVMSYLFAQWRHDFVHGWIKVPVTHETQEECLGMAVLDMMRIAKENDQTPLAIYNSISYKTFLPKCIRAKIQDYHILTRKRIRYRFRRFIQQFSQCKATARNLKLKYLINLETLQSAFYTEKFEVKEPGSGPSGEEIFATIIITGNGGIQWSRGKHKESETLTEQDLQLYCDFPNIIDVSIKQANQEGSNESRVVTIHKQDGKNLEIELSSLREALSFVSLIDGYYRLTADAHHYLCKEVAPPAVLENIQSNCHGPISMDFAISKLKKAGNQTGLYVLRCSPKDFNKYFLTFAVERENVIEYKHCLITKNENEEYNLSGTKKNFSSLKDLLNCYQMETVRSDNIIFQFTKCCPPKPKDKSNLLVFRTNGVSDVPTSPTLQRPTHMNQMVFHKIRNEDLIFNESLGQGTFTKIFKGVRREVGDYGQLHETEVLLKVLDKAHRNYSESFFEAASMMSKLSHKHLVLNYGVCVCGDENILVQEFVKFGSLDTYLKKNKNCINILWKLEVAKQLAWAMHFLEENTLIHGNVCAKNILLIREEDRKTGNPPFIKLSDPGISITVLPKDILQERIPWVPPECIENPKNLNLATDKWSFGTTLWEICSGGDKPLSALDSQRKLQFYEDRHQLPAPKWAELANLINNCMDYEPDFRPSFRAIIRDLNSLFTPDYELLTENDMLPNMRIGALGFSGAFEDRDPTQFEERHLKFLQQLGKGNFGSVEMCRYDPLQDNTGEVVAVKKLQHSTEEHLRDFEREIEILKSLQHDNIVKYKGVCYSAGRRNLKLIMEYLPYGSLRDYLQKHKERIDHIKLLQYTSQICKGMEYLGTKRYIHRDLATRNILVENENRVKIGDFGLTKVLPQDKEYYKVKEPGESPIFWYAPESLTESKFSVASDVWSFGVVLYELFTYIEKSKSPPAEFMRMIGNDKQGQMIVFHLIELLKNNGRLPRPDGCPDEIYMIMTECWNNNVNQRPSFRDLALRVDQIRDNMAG
Chain of Ephrin type-B receptor 2 (P29323 whole entry): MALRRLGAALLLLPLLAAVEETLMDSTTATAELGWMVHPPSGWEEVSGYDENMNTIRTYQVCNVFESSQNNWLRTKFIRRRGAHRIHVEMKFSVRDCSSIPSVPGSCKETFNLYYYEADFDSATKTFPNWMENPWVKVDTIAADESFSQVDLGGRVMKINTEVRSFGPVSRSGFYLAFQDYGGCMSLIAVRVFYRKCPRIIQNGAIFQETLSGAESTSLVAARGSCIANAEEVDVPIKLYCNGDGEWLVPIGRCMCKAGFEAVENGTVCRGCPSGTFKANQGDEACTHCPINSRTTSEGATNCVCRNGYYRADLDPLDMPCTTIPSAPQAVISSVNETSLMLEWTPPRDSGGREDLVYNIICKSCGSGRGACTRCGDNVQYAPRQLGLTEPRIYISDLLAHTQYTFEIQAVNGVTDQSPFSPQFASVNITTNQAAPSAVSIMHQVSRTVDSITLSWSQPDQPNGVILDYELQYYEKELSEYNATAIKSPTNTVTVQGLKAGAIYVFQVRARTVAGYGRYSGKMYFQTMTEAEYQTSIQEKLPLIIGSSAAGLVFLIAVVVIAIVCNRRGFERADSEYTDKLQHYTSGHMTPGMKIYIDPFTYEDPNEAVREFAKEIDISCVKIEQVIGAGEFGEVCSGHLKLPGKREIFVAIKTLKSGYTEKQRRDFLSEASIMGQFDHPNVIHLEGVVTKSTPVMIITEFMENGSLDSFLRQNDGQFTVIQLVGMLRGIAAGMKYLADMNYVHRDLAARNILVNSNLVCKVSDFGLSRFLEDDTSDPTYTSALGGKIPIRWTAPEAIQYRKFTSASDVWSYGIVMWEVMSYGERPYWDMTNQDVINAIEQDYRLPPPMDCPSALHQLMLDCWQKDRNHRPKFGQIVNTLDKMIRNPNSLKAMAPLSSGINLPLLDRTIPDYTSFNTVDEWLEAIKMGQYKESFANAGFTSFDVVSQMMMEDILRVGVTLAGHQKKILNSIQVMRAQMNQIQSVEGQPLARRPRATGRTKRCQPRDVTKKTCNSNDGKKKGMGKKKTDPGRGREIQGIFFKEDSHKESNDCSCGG

Question: Which half-life [1] does the source give for `COc1cc2nccc(Oc3ccc(NC(=O)Nc4cc(C)on4)c(Cl)c3)c2cc1OC` [TIVOZANIB] here?
Answer: 9.25 h

Question: What about the IC50 [2] of the same molecule?
Answer: > 1000 nM

Question: What about the Vd/F [3] of the same molecule?
Answer: 1.29 L/kg

Question: What about the CL/F [4] of the same molecule?
Answer: 2.07 mL/min/kg

Question: What about the IC50 [5] of the same molecule?
Answer: > 1000 nM

Question: And the inhibition in vivo at 0.2 mg/kg (Calu-6 [6])?
Answer: 44.1%

Question: What about the Tmax [7] of the same molecule?
Answer: 4.25 h

Question: And the inhibition in vivo at 1 mg/kg (LoVo)?
Answer: > 100%

Question: And the IC50 [8]?
Answer: Not Determined(Insoluble)

Question: What about the inhibition in vivo at 1 mg/kg [9] of the same molecule?
Answer: 96.2%

Question: What about the tumor regression % at 1 mg/kg (A549 [10]) of the same molecule?
Answer: 33%

Question: What about the Cminss [11] of the same molecule?
Answer: 22.2 ng/mL

Question: And the Activity (A549 [12])?
Answer: Active

Question: And the IC50 (Ephrin type-B receptor 2)?
Answer: 24 nM

Question: What about the Activity (Calu-6 [13]) of the same molecule?
Answer: 71.2%

Question: What about the Activity (A549 [14]) of the same molecule?
Answer: 15.7%

Question: What about the IC50 [15] of the same molecule?
Answer: > 1000 nM

Question: What about the inhibition in vivo at 0.2 mg/kg (SK-HEP1) of the same molecule?
Answer: 59.4%

Question: What about the inhibition in vivo at 1 mg/kg (LS174T) of the same molecule?
Answer: 99.7%

Question: And the inhibition in vivo at 0.2 mg/kg (BXPC-3)?
Answer: 60.7%

Question: What about the Tmax [16] of the same molecule?
Answer: 3.63 h

Question: What about the Activity (Calu-6 [17]) of the same molecule?
Answer: 30.3%
